In the EternaBench riboswitch data:

Key:
[1] = test system: MS2 coat protein; test: apparent Kd, MS2 coat protein; higher = weaker binding; RNA-MaP array
Method in brief: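 Binding of fluorescently labeled MS2 coat protein, at 1.5 nM to 3 μM and room temperature, was measured with or without input ligand on designed RNAs transcribed on an Illumina sequencing chip from sequenced DNA templates. Apparent Kd was defined as the median of per-cluster binding-curve fits. No design measured on fewer than 10 clusters was kept.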

[2] = test system: MS2 coat protein; test: apparent Kd, MS2 coat protein; higher = weaker binding; RNA-MaP array; FMN 200 µM where present
Method in brief: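 The apparent Kd is reported as the median of filtered per-cluster binding-curve fits. To get these curves, designs transcribed by stalled E. coli RNA polymerase on Illumina sequencing-chip clusters were titrated with SNAP-549-labelled MS2 coat protein from 0.7 or 1.5 nM, doubling to 3 µM. Titrations were run without and then with constant ligand in 100 mM Tris-HCl pH 7.5, 80 mM KCl, 4 mM MgCl2, BSA, DTT, yeast tRNA and Tween-20, and green signal was normalised to red-channel RNA signal and control-cluster median Fmax.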

[3] = designed as: OFF switch for flavin mononucleotide, no ligand
[4] = ligand present: flavin mononucleotide, designed as: OFF switch for flavin mononucleotide
[5] = designed as: ON switch for flavin mononucleotide, no ligand
[6] = ligand present: flavin mononucleotide, designed as: ON switch for flavin mononucleotide

## AACAGAAGACAGGAUAUUACUUAACCAGUAUUGUAAGAAGGGUCGACAUGAGGAUCACCCAUGUGAUCAUACUG
[1]; [3]
  apparent Kd: 48.8 nM
[1]; [4]
  apparent Kd: 47 nM

## UAGCGAUCUCGUUAAAGGAUCCCAUUUGAUACCAGAGAACUUUGCCUCCCUUGGCAGCAAGUGACAUGAGGAUCACCCAUGUUGA
[1]; designed as: OFF switch for theophylline, no ligand
  apparent Kd: 16.2 nM
[1]; ligand present: theophylline, designed as: OFF switch for theophylline
  apparent Kd: 23.9 nM

## GGUGAUUUCCGACGUUUACAUGAGGAUCACCCAUGUAGGUAGAAGGAUAUGUGUAAAAUUGAUAAACAGAAGGUCUUCCGAAUA
[1]; [3]
  apparent Kd: 12.2 nM
[1]; [4]
  apparent Kd: 49.3 nM

## GCAAUUUGACGAGGAUAUGGUCUAUUUUUUUACCCAGAAGGCGUCGCCCACAUGAGGAUCACCCAUGUUCAUGGAUAGGAAAUA
[1]; [3]
  apparent Kd: 11.9 nM

## AUUGAACGUGCAGGAUAUCAAAACCGGAAUCGUUGAGAAGGGCAGUAAUCGGAGAGCACAUGAGGAUCACCCAUGUUCAAUCGA
[1]; [5]
  apparent Kd: 15.9 nM
[1]; [6]
  apparent Kd: 9.32 nM

## UCUAACAUGAGGAUCACCCAUGUACCGUCCCGAGGACCGGUACGGCCGCCACUCGUCUUGCUAAAACUGAAGUGAUCACAAGCCU
[1]; designed as: ON switch for tryptophan, no ligand
  apparent Kd: 20.2 nM
[1]; ligand present: tryptophan, designed as: ON switch for tryptophan
  apparent Kd: 30.8 nM

## GCCACGCUAGAAGGAUAUUUGCCAUAAGUACGGAAAGAAGGUCUCGCCGGAUCGAACAUGAGGAUCACCCAUGUGUGGGUCAGA
[1]; [5]
  apparent Kd: 43.8 nM
[1]; [6]
  apparent Kd: 26 nM

## CGCCCGUACUCAGGAUAUCGAAGUACGAGCCAAAUUAUGUCGGACAUGAGGAUCACCCAUGUGGGCGAGAAGGGAGAACGUGCG
[1]; [3]
  apparent Kd: 29.4 nM
[1]; [4]
  apparent Kd: 16.4 nM

## ACUCAUGCAAAGGAUAUAACAGUUACAGACUGAUUAGAAGGUUGGACAUGAGGAUCACCCAUGUACGACGCGGU
[1]; [3]
  apparent Kd: 9.13 nM
[1]; [4]
  apparent Kd: 28.4 nM

## CACUAUGAGGUCGAUACCAGUACUGAGUUGUACAUGAGGAUCACCCAUGUAAAUGUUCGCUACCCUUGGCAGCGAUAACAUUGCA
[1]; designed as: ON switch for theophylline, no ligand
  apparent Kd: 430 nM
[1]; ligand present: theophylline, designed as: ON switch for theophylline
  apparent Kd: 554 nM

## GCGGUACAUGAGGAUCACCCAUGUGAUUUAACAGGUUUCAUCAGAAGGACUCACGGUUUGCGACAGUAGGAUAUGAAGGGUAAG
[1]; [5]
  apparent Kd: 34.6 nM
[1]; [6]
  apparent Kd: 24.6 nM

## GUCAACACAGUAGGAUAUCCAAUGCGUAAGCUCGGAGAAGGACUUAACUAGCAGUUUGAUCGACAUGAGGAUCACCCAUGUAAU
[1]; [3]
  apparent Kd: 11.3 nM
[1]; [4]
  apparent Kd: 9.96 nM

## CAGUUACUGUAGAAGGAUAUCAUUAAUACGGAUAUAGGAUAUACUCCGGGUGGAAUCGUGAACAUGAGGAUCACCCAUGUUUCG
[1]; [3]
  apparent Kd: 10.2 nM
[1]; [4]
  apparent Kd: 8.6 nM

## GCUCGAGGGCAAGGAUAUAGGGAGAAACAACGCCUAGAAGGUGCACACAUGAGGAUCACCCAUGUUUCUCUAUGACGGAUCAUC
[1]; [3]
  apparent Kd: 18.1 nM
[1]; [4]
  apparent Kd: 17.3 nM

## AAAACAUGAGGAUCACCCAUGUUGAUCAAACACCAGACCAAGAGAAGGAUCAGCACCGAGUGAUGAAAGGAUAUCUAUUAACGG
[1]; [5]
  apparent Kd: 39.2 nM
[1]; [6]
  apparent Kd: 23.8 nM

## AAAGCCAACGAAGGAUAUACAAACAUGAGGAUCACCCAUGUGUCUUUCGUGUAACUGGAAUUCGGGUAGAAGGUCGUUGACAUA
[2]; [3]
  apparent Kd: 14.9 nM
[2]; [4]
  apparent Kd: 21.7 nM

## CCUCCGCAUUAGGAUAUCGUCACGGAAACGUGACGAGAAGGAAUGACAUGAGGAUCACCCAUGUUAACGUGAUG
[2]; [3]
  apparent Kd: 52.2 nM
[2]; [4]
  apparent Kd: 270 nM

## AGUACCAUGUAGAAGGCAUAUCUCAAAGAGAUAUGAGGAUAUACAUGAGGAUCACCCAUGUAAAUGUACUCCAGGAAACUGGAA
[2]; [3]
  apparent Kd: 28.3 nM
[2]; [4]
  apparent Kd: 136 nM

## UUUAUGUCAGGAUAUGAGUAGUAGAACAAUAGUACUACUACUCAGAAGGGACAUGAGGAUCACCCAUGUGCCUC
[2]; [3]
  apparent Kd: 35.2 nM
[2]; [4]
  apparent Kd: 291 nM

## AAGAAAGUUUACGAGGAUAUGUUCCGCAUAACAUGAGGAUCACCCAUGUGAACAAGAAAGGCGACGCAGAAGGCGUGAGCAAAGA
[2]; [5]
  apparent Kd: 359 nM
[2]; [6]
  apparent Kd: 43.2 nM

## GUAGCAUUCUGAGGAUAUCCAUACCGGAAACGGACAUGAGGAUCACCCAUGUGGCGAAAGCCUUGGGAGAAGGCAGUAUGCUAC
[2]; [5]
  apparent Kd: 4.87 nM
[2]; [6]
  apparent Kd: 4.34 nM

## UAGGUCGCAGGAUAUGCUGGGUGCAUAUCUUAGUGCAGGAGACAUGAGGAUCACCCAUGUAGAAGGGCGCGCUG
[2]; [3]
  apparent Kd: 44.9 nM
[2]; [4]
  apparent Kd: 124 nM

## GUUAGGAAUCUAGCGAACAUGAGGAUCACCCAUGUUAGUGGGAAGGAUAUGGUACAGAAACUGUACCAGAAGGUCUUAUUGUUU
[2]; [5]
  apparent Kd: 398 nM
[2]; [6]
  apparent Kd: 305 nM

## CAGGAUAGAGGAUAUACAUAGAUACAGAUUCAUGUGGUCCUACAUGAGGAUCACCCAUGUAGAAGGCUAUCCUG
[2]; [3]
  apparent Kd: 166 nM
[2]; [4]
  apparent Kd: 30 nM

## AGAAACUACGAGAAGGACAUGUGGUCAAAACGAAACAUGAGGAUCACCCAUGUAGGAUAUCGUAGUUUCAGGAUCGUGAGAUCA
[2]; [3]
  apparent Kd: 265 nM
[2]; [4]
  apparent Kd: 429 nM

## UUUUCGAACCGAGGAUAUCCUUAUAAGAAACAUGAGGAUCACCCAUGUAAAGGGAAUUAUUUGUAGGAGAAGGCGGAUUUUGUU
[2]; [5]
  apparent Kd: 44.4 nM
[2]; [6]
  apparent Kd: 29.9 nM
